MT stabilize HCS: stabilizes microtubules in HeLa cells; 200,000 tested, 0.83% active; HeLa tubulin immunostaining HCS, 24 h; share of cells brighter than vehicle mean+2SD; % tubulin-high responders, % at 10 µM; AID 2205;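 active = plate Z-score above 3 for both tubulin-high and condensed-nucleus cell shares, with cell loss under 80%, at 10 µM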;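 note: anti alpha tubulin signal scored within the nucleus-defined area of each cell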
Autophagy mod: autophagy modulation, high-content screen. MEF GFP-LC3 puncta imaging; test concentration mostly 10 µM. calls only at 10 µM (by protocol). 190,000 tested, 0.98% active. AID 463193;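 active = percentage of spot-positive cells more than 3 SD above its plate mean, without a fluorescence outlier flag or 80% toxicity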
Lmaj promast: Leishmania major promastigote growth inhibition; Leishmania major promastigotes, resazurin fluorescence viability; inhibition, % at 10 µM; 200,000 tested, 9% active; AID 1063; in the data active = inhibition above about 50%;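 note: promastigotes grown with compound for 44 hours at 28 °C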
Dynein cargo inh: blocks dynein driven cargo transport along microtubules. 3617.4 mouse cells, GR-EGFP nuclear translocation imaging; test concentration mostly 20 µM; stimulated with dexamethasone, 1 µM; stronger effect = lower value. z-score, hits read low. 220,000 tested, 0.47% active;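 active = plate z-score of nuclear minus cytoplasmic receptor signal below a set negative limit, without overly bright fluorescence or cell loss, cut at about -3.5 in these data, passing the limit was not always enough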;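 note: z-score of nuclear minus cytoplasmic ring GR-EGFP intensity difference per well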
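Buffer or medium: Induction medium lacking tetracycline, stripped serum | Also added: Dexamethasone agonist, 1.0 µM final, for 30 min | Timing: 48 h induction, 1 h compound, 30 min dex at 37 °C | Detection: Formaldehyde fixation, Hoechst nuclear stain, 10x automated fluorescence imaging | Measure: Nuclear versus cytoplasmic GR-EGFP signal, averaged per well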
b-catenin transl: beta-catenin nuclear translocation modulation. nuclear translocation activity, % at 5 µM. 190,000 tested, 0.3% active. HeLa beta-catenin nuclear translocation, immunofluorescence imaging;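 active = nuclear translocation activity above 50% at 5 µM, with a well cell count of 50 or more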;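 note: per-cell ratio of nuclear to cytoplasmic median beta-catenin stain intensity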
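Test system: human HeLa cell line; Doses: 5 µM primary, 0.02–20 µM confirmation; Incubation: 24 h compound exposure, 37°C; Detection: beta-catenin immunofluorescence imaging with DAPI; Read-out: beta-catenin nuclear/cytoplasmic ratio, % activation.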
CHOP inhibitor: blocks CHOP induction under ER stress. CHO-K1 CHOP-promoter luciferase, tunicamycin-induced, 15-18 h. inhibition, % at 10 µM. 220,000 tested, 3.8% active;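 active = compounds that reduced the stress-induced luciferase reporter signal by more than about 70% of percent inhibition, limit read from the data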
Each line names hits and unclear results; the compound was inactive in the other large screens. Compounds with a hit are over-represented: about 12% of the library has one in this group of screens.

N#CC1=C2SCN(Cc3ccco3)CN2C(=O)CC1c1c(F)cccc1Cl (centres undefined)	Lmaj promast 75 (no result: b-catenin transl)
Nc1ccccc1C(=O)/C=C/c1ccc2c(c1)OCO2	Lmaj promast 58.0 (no result: b-catenin transl)
COCCn1c(SCC(=O)Nc2ccccc2C)nc2c(oc3ccccc32)c1=O	CHOP inhibitor 79
OC(COc1ccc2ccccc2c1)Cn1ccnc1 (centres undefined)	Lmaj promast 98
Cn1c(N2CCOCC2)c(/C=N/O)c2ccccc21	none
COc1ccc(/C=C2/N=C(SC)NC2=O)cc1OC	none (no result: MT stabilize HCS, Autophagy mod, Lmaj promast)
Cc1cc(Cl)c(S(=O)(=O)Nc2ccc3c(c2)OCCO3)cc1OCC(=O)NC1CCCCC1	Lmaj promast 99 (no result: b-catenin transl)
Cc1ccnc(SCCn2c(N3CC(C)OC(C)C3)nc3c2c(=O)n(C)c(=O)n3C)n1 (centres undefined)	none
CCCCNCCCCOc1ccccc1	Lmaj promast 87.9
O=C(CNC(=O)c1ccco1)N/N=C/c1cccs1	none (no result: MT stabilize HCS, Autophagy mod, Lmaj promast)
O=C(O)c1ccc2c(=O)n(-c3ccc(F)c(Cl)c3)c(=S)[nH]c2c1	none (no result: MT stabilize HCS, Autophagy mod, Lmaj promast)
COc1ccc(-n2c(=O)c3c4c(sc3n3c(C)nnc23)CCCC4)cc1	none (no result: b-catenin transl, CHOP inhibitor)
Nc1c(S(=O)(=O)c2ccccc2)c2nc3ccccc3nc2n1Cc1ccco1	Lmaj promast 77
COc1ccc(N2CCN(c3ncnc4c3cnn4-c3ccc(C)cc3C)CC2)cc1	CHOP inhibitor 74
CC(=O)CSc1ccc(-c2nc3cc(C)c(C)cc3[nH]2)cn1	Lmaj promast 80
CC1=C(C(N)=O)C(c2cccnc2)n2nc(-c3cccc(C)c3)nc2N1 (centres undefined)	Lmaj promast 85 (no result: b-catenin transl)
CCn1cc(C(=O)NCCc2ccccc2)c(=O)c2cc(F)c(N3CCN(C)CC3)cc21	Lmaj promast 97
COc1cc2c(-c3ccc(O)cc3)nc3c(c(C)nn3-c3ccccc3)c2cc1OC	Lmaj promast 63
COc1ccccc1NC(=O)CN(c1ccc(C23CC4CC(CC(C4)C2)C3)cc1)S(C)(=O)=O	Lmaj promast 79.3
Oc1cccc(/C=N/NC(=S)Nc2cccnc2)c1O	Lmaj promast 99 (no result: b-catenin transl)
Cc1nc2c(-c3ccc(F)cc3)c(C)nn2c(C)c1CCC(=O)Nc1ccc(F)cc1F	none (no result: MT stabilize HCS, Autophagy mod, Lmaj promast)
O=[N+]([O-])c1ccccc1/C=C/C=N/Nc1ccc(S(=O)(=O)Nc2ccc(Cl)cc2)cc1[N+](=O)[O-]	Lmaj promast 67
COc1ccc(-c2cnc(N)n2C)cc1	none
CC(NC(=O)C(=O)N/N=C\c1ccc([N+](=O)[O-])cc1)c1ccccc1 (centres undefined)	CHOP inhibitor 84
O=C(CSc1nnc(CCc2ccccc2)n1-c1ccc(Cl)cc1)NCc1ccccc1	Lmaj promast 100
Cn1nnnc1NCc1cccc(Cl)c1Cl	none
CCSc1nnc([C@H](C)NC(=O)OC(C)(C)C)o1	none
CCCCN(C)C(=O)c1oc2ccc(S(=O)(=O)N3CCCCCC3)cc2c1C	none
Cc1cc(C)c2c(=O)[nH]c(SCC(=O)c3ccc(C)c(C)c3)nc2n1	none
O=C(/C=C/c1ccc(S(=O)(=O)NCc2ccco2)cc1)N1CCN(c2ccccc2)CC1	none
OC(CNCCc1ccccc1)COc1ccc(OCC(O)CNCCc2ccccc2)cc1 (centres undefined)	none (no result: MT stabilize HCS, Autophagy mod, Lmaj promast)
COc1ccc(C2=CC(=O)OC(C)(c3ccccc3)O2)cc1 (centres undefined)	MT stabilize HCS 9.8, b-catenin transl 51.4
Cn1c(-c2ccc(F)cc2)cnc1NCc1ccc(F)cc1	Lmaj promast 88
CCC1CCCCN1C(=O)c1ccc(OC2CCN(C(=O)C3CC3)CC2)cc1 (centres undefined)	none
Cc1ccc2nc(C(F)(F)F)c(C#N)c(N)c2c1	Lmaj promast 68.0 (no result: b-catenin transl)
Cc1ccc(OCCN2C(=O)C(=O)c3cc(C)ccc32)cc1	Autophagy mod active
Cc1cc(Br)ccc1SCC(=O)OC/C(O)=C(\C#N)c1nc2ccccc2[nH]1	CHOP inhibitor 101.5 (no result: MT stabilize HCS, Autophagy mod, Lmaj promast)
CCCCn1nc2cc(C(=O)NCC34CC5CC(CC(C5)C3)C4)ccc2c1OC	Lmaj promast 58.6
COc1ccc(C(=O)CSc2nnc(-c3ccco3)c(-c3ccco3)n2)cc1	Lmaj promast 99
CCN1CCc2c(sc(NC(=O)c3ccc(S(=O)(=O)N4CCOCC4)cc3)c2C(=O)OC)C1	Lmaj promast 76
COc1nc(C)nc(Cl)c1NC1=NCCN1	none (no result: MT stabilize HCS, Autophagy mod, Lmaj promast, Dynein cargo inh, b-catenin transl)
COc1ccc(OCCSc2nnc(C(C)NC(=O)c3ccccc3F)n2C)cc1 (centres undefined)	none
N/C(=N\OC(=O)c1cccc2ccccc12)c1ccncc1	none (no result: MT stabilize HCS, Autophagy mod, Lmaj promast)
Cc1cccc(N2CCN(C(=O)NCc3ccc(Cl)cc3)CC2)c1	none
Cc1cccc2c1c1ccc3c(c1n2C)C(=O)C=CC3=O	CHOP inhibitor 78.0 (no result: MT stabilize HCS, Autophagy mod, Lmaj promast)
CCCN(CCC)C(=O)Cn1c(=O)n(CCCCC(=O)NC2CCCC2)c(=O)c2ccccc21	none
Brc1ccc(C2=Nn3c(nnc3-c3n[nH]c4c3CCC4)SC2)cc1	MT stabilize HCS 34, Lmaj promast 59, b-catenin transl 146 (no result: CHOP inhibitor)
CCN1CCN(C(=O)c2ccc(Sc3ccccc3Cl)c([N+](=O)[O-])c2)CC1	Lmaj promast 88.7
O=C(Nc1c(O)c2ccccc2[nH]c1=O)c1ccco1	none (no result: MT stabilize HCS, Autophagy mod, Lmaj promast)
COC(=O)[C@@]1(Cc2ccc(F)cc2)[C@H]2c3cc(C(=O)N(C)C)n(CCc4ccccn4)c3C[C@H]2CN1C(=O)c1ccccc1	Lmaj promast 91.0 (no result: b-catenin transl)
COc1ccc(C2=NOC(C(=O)Nc3cccnc3Cl)C2)cc1 (centres undefined)	Autophagy mod active
Cc1sc(NC(=O)c2ccc(OCC(C)C)cc2)c(C(N)=O)c1-c1ccc(Cl)cc1Cl	none
S=C(Nc1ccc(Cl)cc1)c1nc2ccccc2[nH]1	Lmaj promast 88
O=C(NCC1CCCO1)C(=O)NCC(c1ccco1)N1CCN(c2ccccc2F)CC1 (centres undefined)	Lmaj promast 53
Cc1ccccc1OCCN(C#N)c1nc(N(C)C)nc(N(C)C)n1	none
Cc1ccc(C(=O)Nc2ccc(Br)cc2)cc1S(=O)(=O)Nc1ccccn1	none
COCCCNC(=S)N1CCN(Cc2ccc3c(c2)OCO3)CC1	none
Cc1ccc(NC(=O)COC(=O)C2CC3C=CC2C3)cc1S(=O)(=O)N1CCCCC1 (centres undefined)	none
Fc1ccc(Cn2cc(C(=S)N3CCOCC3)c3ccccc32)cc1	none (no result: MT stabilize HCS, Autophagy mod, Lmaj promast)
COc1cc(CNCc2c[nH]c3ccccc23)cc(OC)c1	none
CCNC(=S)Nc1ccc(-c2nc3ccccc3[nH]2)cc1	none
O=S(=O)(c1ccc(S(=O)(=O)N2CCN(C/C=C/c3ccccc3)CC2)cc1)N1CCCC1	CHOP inhibitor 87
O=C(c1ccc(Br)s1)N1CCN(Cc2ccc3c(c2)OCO3)CC1	Lmaj promast 81.9

Source: PubChem BioAssay (several laboratories)
